Measured values from ChEMBL document CHEMBL4699407, “Isoquinoline thiosemicarbazone displays potent anticancer activity with in vivo efficacy against aggressive leukemias” (RSC Med Chem, 2020).
pIC50: −log10 of the molar value. Active and inactive are the calls of the source. No cut-off for these calls is given here.

Tests used:
YAPC = assay: Cytotoxicity against human YAPC cells assessed as reduction in cell viability in presence of Cu2+ incubated for 72 hrs by cell titer-glo luminescent cell viability assay; format: functional, cell-based
Procedure, shortened: (§1)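 Cells were grown in DMEM or RPMI with 10% FBS, without antibiotics, at 37 °C, 20% O2, 5% CO2. Adherent lines were seeded at 500 cells/well. Serially diluted compound was given with 20 μM Cu(II) (CuCl2) for 72 h; leukemia models received pre-formed 1:1 copper complex. ATP was read by CellTiter-Glo luminescence. IC50 is relative to DMSO-treated cells.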

MIA PaCa-2 [1] = assay: Cytotoxicity against human MIA PaCa2 cells assessed as reduction in cell viability 72 hrs by cell titer-glo luminescent cell viability assay; format: functional
Procedure, shortened: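 MIAPACA2 cells in conventional medium without copper supplement got serially diluted compound for 72 h. ATP content was read by CellTiter-Glo, and IC90 (90% proliferation inhibition vs DMSO control) was calculated.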

MIA PaCa-2 [2] = assay: Induction of apoptosis in human MIA PaCa-2 cells assessed as increase in late apoptotic cells at 25 nM in presence of Cu2+ incubated for 72 hrs by annexin V and propidium iodide staining based flow cytometry analysis relative to control; format: functional
Procedure, shortened: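 Cells given 25 nM compound with or without 20 μM Cu(II) and/or the ATR inhibitor VE-822 at 250 nM for 72 h. Stained with annexin V-FITC and propidium iodide, then analysed on a five-laser flow cytometer to score viable, early apoptotic, late apoptotic and necrotic fractions against vehicle.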

MIA PaCa-2 [3] = assay: Induction of mitochondrial ROS generation in human MIA PaCa-2 cells at 25 nM in presence of Cu2+ incubated for 24 hrs by MitoSox red dye based flow cytometry analysis; format: functional; settings: Mitochondria
Procedure, shortened: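 Exposure was 25 nM compound plus 20 μM Cu(II) for 24 h. Cells washed, stained with MitoSOX for 30 min at 37 °C, washed with PBS and analysed by flow cytometry. Mean ± SD, n = 2, Student t-test.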

MIA PaCa-2 [4] = assay: Induction of DNA damage in human MIA PaCa-2 cells assessed as decrease in dCTP level at 25 nM in presence of Cu2+ incubated for 48 hrs by LC-MS/MS analysis; format: functional, cell-based
Procedure, shortened: (§2)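 Cells in DMEM or RPMI with 10% FBS, 37 °C, 5% CO2. Treated with 25 nM compound plus 20 μM Cu(II) for 48 h. Nucleotide pools quantified by LC-MS/MS with multiple reaction monitoring. Cells were in glucose-free DMEM with 10% dialyzed FBS and 11 mM [U-13C6]glucose for 48 h, and glucose-labeled pools were compared. Mean ± SD, n = 3, two-way ANOVA with Bonferroni correction.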

MIA PaCa-2 [5] = assay: Induction of DNA damage in human MIA PaCa-2 cells assessed as decrease in ATP level at 25 nM in presence of Cu2+ incubated for 48 hrs by LC-MS/MS analysis; format: functional, cell-based
Procedure, shortened: (§3)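 MIAPACA2 cells were given 25 nM compound plus 20 μM Cu(II) for 48 h in glucose-free DMEM with 10% dialyzed FBS and 11 mM [U-13C6]glucose. Nucleotide pools were quantified by LC-MS/MS with multiple reaction monitoring. Mean ± SD, n = 3, two-way ANOVA with Bonferroni correction.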

MIA PaCa-2 [6] = assay: Induction of DNA damage in human MIA PaCa-2 cells assessed as decrease in dATP level at 25 nM in presence of Cu2+ incubated for 48 hrs by LC-MS/MS analysis; format: functional, cell-based; procedure, shortened: as §2
MIA PaCa-2 [7] = assay: Induction of DNA damage in human MIA PaCa-2 cells assessed as increase in CHEK1 phosphorylation at 10 nM in presence of Cu2+ incubated for 48 hrs by immunoblot assay; format: functional, cell-based
Procedure, shortened: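 Treated with 10 nM compound plus 20 μM Cu(II). Lysed in RIPA buffer with protease and phosphatase inhibitors, then sonicated and centrifuged at 20 000g, 4 °C. Protein measured by micro BCA, and equal amounts run on bis-tris gels. Primary antibodies in 5% BSA/TBST; HRP-linked anti-rabbit or anti-mouse secondaries at 1:2500. Chemiluminescent detection on film; representative blot.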

NCI-H1963 = assay: Cytotoxicity against human NCI-H1963 cells assessed as reduction in cell viability in presence of Cu2+ incubated for 72 hrs by cell titer-glo luminescent cell viability assay; format: functional, cell-based; settings: NCI-H1963, 72 h; procedure, shortened: as §1
MIA PaCa-2 [8] = assay: Induction of DNA damage in human MIA PaCa-2 cells assessed as decrease in TTP level at 25 nM in presence of Cu2+ incubated for 48 hrs by LC-MS/MS analysis; format: functional, cell-based; procedure, shortened: as §3
143B = assay: Cytotoxicity against human 143-BTK cells assessed as reduction in cell viability at 25 to 100 nM incubated for 48 hrs by trypan blue assay; format: functional, cell-based; settings: dose nM 25-100, time 48.0 hrs
Procedure, shortened: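 143 BTK parental (WT) and ρ0 cells were exposed to the indicated compound concentrations plus 20 μM Cu(II) for 48 h. Viable cells were counted by trypan blue staining on a Vi-Cell counter. Mean ± SD, n = 2, Student t-test.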

MIA PaCa-2 [9] = assay: Induction of DNA damage in human MIA PaCa-2 cells assessed as decrease in UTP level at 25 nM in presence of Cu2+ incubated for 48 hrs by LC-MS/MS analysis; format: functional, cell-based; procedure, shortened: as §2

Molecule `CN(C)C(=S)NN=Cc1nccc2cc(F)ccc12` has a pIC50 (YAPC) of 9.00, an IC90 (MIA PaCa-2 [1]) of 111 nM and an Activity (MIA PaCa-2 [2]) of 3.68%. For the same molecule, the Activity (MIA PaCa-2 [3]) was “Active”, the Activity (MIA PaCa-2 [4]) was “inactive” and the Activity (MIA PaCa-2 [5]) was “inactive”. For the same molecule, the Activity (MIA PaCa-2 [6]) was “inactive”, the Activity (MIA PaCa-2 [7]) was “Active” and the pIC50 (NCI-H1963) was 9.00. The Activity (MIA PaCa-2 [8]) was “inactive”, the Activity (143B) was “Active” and the Activity (MIA PaCa-2 [9]) was “inactive”.
